Data on 27 compounds can be found in ChEMBL document CHEMBL1134629, “Synthesis and biological evaluation of s-triazine substituted polyamines as potential new anti-trypanosomal drugs” (J Med Chem, 2001).

Molecules are shown by their SMILES. pIC50, pKi: −log10 of the molar value.

Experiment [1] is filed under the species Rattus norvegicus. In words: Inhibitory activity against L-6 rat myoblast cells. It counts as functional, cell-based. A digest of the protocol: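 Noninfected rat L-6 skeletal myoblasts seeded at 2000 cells/well in RPMI 1640 with 10% FBS and 2 mM L-glutamine; serial drug dilutions as in the T. cruzi assay, 37 °C, 5% CO2; MIC determined microscopically after 4 days.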

Experiment [2] deals with Trypanosoma brucei rhodesiense. In words: Inhibitory activity against T.b. rhodesiense. It counts as functional, organism-based.
Experiment [3] is described as follows: Inhibitory activity against Trypanosoma cruzi. Type of experiment: functional. A digest of the protocol: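 L-6 myoblasts (2000/well, RPMI 1640, 10% FBS, 2 mM L-glutamine) infected after 24 h with 5000 trypomastigotes of T. cruzi Tulahuen C2C4 carrying LacZ plus serial drug dilution; 4 days at 37 °C, 5% CO2. Intracellular amastigote growth read via CPRG/Nonidet colour at 540 nm after 2-4 h; IC50 from sigmoidal inhibition curve.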

Experiment [4] deals with Trypanosoma brucei brucei. In words: Inhibitory activity against Trypanosoma brucei. It counts as functional, organism-based.
The target of experiment [5] is T1, Adenosine transporter 1 (Trypanosoma brucei, UniProt Q9Y0I0).
T1 sequence (Q9Y0I0 whole entry): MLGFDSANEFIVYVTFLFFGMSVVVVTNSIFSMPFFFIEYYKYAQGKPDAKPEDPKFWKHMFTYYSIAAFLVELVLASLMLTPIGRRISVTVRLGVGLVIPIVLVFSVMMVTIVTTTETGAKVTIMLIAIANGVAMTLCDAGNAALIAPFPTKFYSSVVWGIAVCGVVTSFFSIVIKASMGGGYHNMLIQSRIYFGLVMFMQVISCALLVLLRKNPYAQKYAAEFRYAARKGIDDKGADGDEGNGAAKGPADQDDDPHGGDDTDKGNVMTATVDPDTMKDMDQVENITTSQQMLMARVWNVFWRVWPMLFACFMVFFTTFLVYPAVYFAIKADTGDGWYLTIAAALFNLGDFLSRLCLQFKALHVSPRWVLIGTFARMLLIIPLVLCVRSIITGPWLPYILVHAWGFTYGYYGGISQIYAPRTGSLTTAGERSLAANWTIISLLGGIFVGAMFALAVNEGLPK
In words: Ability to inhibit adenosine uptake by the P2 transporter in Trypanosoma brucei. In a few lines:
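T. b. brucei 427 cells (100 µL at 2 × 10⁸/mL) added to buffer with radiolabeled adenosine, 1 mM inosine to block P1 uptake, and varying inhibitor concentrations; 10 s at room temperature, then spun through 1-bromododecane oil, pellet radioactivity counted by scintillation. Apparent Ki from competitive inhibition equation; duplicate experiments.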

Regarding `CCCCCCCCCCCCCCCCCCNc1nc(NC)nc(NC)n1`, the pIC50 (in general, −log10 of the IC50, conventionally taken in molar units) is 4.32 in experiment [1], 4.85 in experiment [2] and 4.92 in experiment [3].

As for `Nc1nc(N)nc(NCCCCCCCCCCCCNc2nc(N)nc(N)n2)n1`, the figures for the pIC50 in experiment [1], in experiment [2] and in experiment [3] were 3.62, 4.89 and 5.22, respectively.

On to `CN(C)c1nc(N)nc(CN(CCCNCCCCCCCCCNCCCN(Cc2nc(N)nc(N(C)C)n2)Cc2nc(N)nc(N(C)C)n2)Cc2nc(N)nc(N(C)C)n2)n1`, for which the pIC50 in experiment [1] was 3.75; in experiment [4] it was 5.52; in experiment [2], 6.58; in experiment [3] it was 4.26. In addition, the pKi (in general, −log10 of the Ki, conventionally taken in molar units) in experiment [5] is 4.77.

For the compound `Nc1nc(N)nc(NCCCNC2CCC(NCCCNc3nc(N)nc(N)n3)CC2)n1` (centres undefined), the pIC50 in experiment [1] was 3.47; in experiment [4] it was less than 4.00; in experiment [2] it was less than 3.82; in experiment [3] it was less than 3.82. In experiment [5], this compound showed a pKi of 3.90.

With `CNc1nc(NC)nc(NCCCNCCCCCCCCCCCCNCCCN)n1`, the pIC50 is 4.24 in experiment [1], 4.70 in experiment [4], 6.24 in experiment [2] and 4.51 in experiment [3]. The compound also gave a pKi in experiment [5] of 4.60.

For `CN(C)c1nc(N)nc(NCCCNCCCCCCCCCNCCCNc2nc(N)nc(N(C)C)n2)n1`, the pIC50 is 3.56 in experiment [1], 4.40 in experiment [4], 5.02 in experiment [2] and less than 3.91 in experiment [3]. In addition, in experiment [5], the pKi was 5.00.

Take `CN(C)c1nc(N)nc(NCCCNCCCCCCCCCCCCNCCCN)n1`: the pIC50 in experiment [1] is 4.40; in experiment [4], 4.70; in experiment [2], 6.03; in experiment [3] it was 4.49. The compound further gave a pKi in experiment [5] of 6.00.

`CN(C)c1nc(N)nc(CN(CCCNCCCCCCCCCCCCNCCCN(Cc2nc(N)nc(N(C)C)n2)Cc2nc(N)nc(N(C)C)n2)Cc2nc(N)nc(N(C)C)n2)n1`: the pIC50 in experiment [1] is 3.98; in experiment [4], 5.70; in experiment [2], 6.36; in experiment [3], less than 4.11. In experiment [5], this compound showed a pKi of 5.34.

Consider `CNc1nc(N)nc(NCCCNCCCCCCCCCNCCCNc2nc(N)nc(NC)n2)n1`, for which the pIC50 in experiment [1] is 3.55; in experiment [4] it was 4.28; in experiment [2], 4.80; in experiment [3], less than 3.87. The compound further gave a pKi in experiment [5] of 6.12.

`CNc1nc(NC)nc(NCCCNCCCCCCCCCNCCCNc2nc(NC)nc(NC)n2)n1`: the pIC50 in experiment [1] was 3.54; in experiment [4] it was 5.40; in experiment [2], 4.77; in experiment [3], less than 3.89. For the same compound, the pKi in experiment [5] is 4.85.

In the case of `CNc1nc(NC)nc(NCCCNCCCCCCCCCCCCNCCCNc2nc(NC)nc(NC)n2)n1`, the pIC50 in experiment [1] was 3.84; in experiment [4], 4.77; in experiment [2], 5.64; in experiment [3] it was 4.74. In experiment [5], this compound showed a pKi of 5.49.

Take `CNc1nc(N)nc(NCCCNCCCCCCCCCCCCNCCCN)n1`: the pIC50 was 3.90 in experiment [1], less than 3.70 in experiment [4], 5.96 in experiment [2] and less than 3.81 in experiment [3]. This compound had a pKi in experiment [5] of 6.39.

Consider `CNc1nc(N)nc(NCCCNCCCCCCCCCCCCNCCCNc2nc(N)nc(NC)n2)n1`, for which the figures for the pIC50 in experiment [4], in experiment [2] and in experiment [3] were 5.70, 5.01 and 3.94, respectively. The pKi in experiment [5] was 6.87.

For `Nc1nc(N)nc(NCCCNCCCCNCCCNc2nc(N)nc(N)n2)n1`, the pIC50 was 3.45 in experiment [1], less than 4.00 in experiment [4], 3.80 in experiment [2] and less than 3.80 in experiment [3]. The compound further had a pKi in experiment [5] of 4.14.

Take `Nc1nc(N)nc(NCCCNCCCCCCCCCNCCCNc2nc(N)nc(N)n2)n1`: the pIC50 is less than 4.00 in experiment [4], 3.89 in experiment [2] and less than 3.85 in experiment [3]. For the same compound, the pKi in experiment [5] is 4.72.

On to `Nc1nc(N)nc(CN(CCCNCCCCCCCCCNCCCN(Cc2nc(N)nc(N)n2)Cc2nc(N)nc(N)n2)Cc2nc(N)nc(N)n2)n1`, for which the pIC50 in experiment [1] was 3.66; in experiment [4], 4.49; in experiment [2] it was 5.40; in experiment [3] it was less than 4.06. The pKi in experiment [5] was 4.09.

On to `CN(C)c1nc(NCCCNCCCCCCCCCNCCCNc2nc(N(C)C)nc(N(C)C)n2)nc(N(C)C)n1`, for which the pIC50 in experiment [1] is 4.42; in experiment [4] it was 4.49; in experiment [2] it was 5.92; in experiment [3], 4.80. In addition, in experiment [5], the pKi is 4.54.

On to `CN(C)c1nc(NCCCNCCCCCCCCCCCCNCCCNc2nc(N(C)C)nc(N(C)C)n2)nc(N(C)C)n1`, for which the pIC50 in experiment [1] was 5.17; in experiment [4] it was 5.77; in experiment [2], 6.09; in experiment [3], 6.10. Moreover, in experiment [5], the negative logarithm of the Ki (pKi) was 5.60.

For the compound `CNc1nc(CN(CCCNCCCCCCCCCCCCNCCCN(Cc2nc(NC)nc(NC)n2)Cc2nc(NC)nc(NC)n2)Cc2nc(NC)nc(NC)n2)nc(NC)n1`, the pIC50 in experiment [1] was 4.12; in experiment [4] it was 5.54; in experiment [2] it was 6.74; in experiment [3] it was less than 4.11. Further, the pKi in experiment [5] was 5.62.

`CN(C)c1nc(N)nc(NCCCNCCCCCCCCCCCCNCCCNc2nc(N)nc(N(C)C)n2)n1`: the pIC50 in experiment [1] is 4.29; in experiment [4], less than 4.00; in experiment [2], 5.46; in experiment [3] it was 5.01. Also, in experiment [5], the pKi was 6.62.

Regarding `CN(C)c1nc(NCCCNCCCCCCCCCCCCNCCCN)nc(N(C)C)n1`, the pIC50 in experiment [1] was 4.85; in experiment [4], 4.83; in experiment [2], 5.89; in experiment [3] it was 6.15. In experiment [5], this compound showed a pKi of 6.22.

Regarding `Nc1nc(N)nc(NCCCNC2CCCCC2NCCCNc2nc(N)nc(N)n2)n1` (centres undefined), the pIC50 was 3.47 in experiment [1], less than 4.00 in experiment [4], less than 3.82 in experiment [2] and less than 3.82 in experiment [3]. The pKi in experiment [5] was 4.26.

Turning to `Nc1nc(N)nc(NCCCNCCCCCCCCCCCCNCCCNc2nc(N)nc(N)n2)n1`, the pIC50 is 3.53 in experiment [1], less than 4.00 in experiment [4], 4.80 in experiment [2] and less than 4.89 in experiment [3]. Moreover, the pKi in experiment [5] was 6.30.

Regarding `CNc1nc(CN(CCCNCCCCCCCCCNCCCN(Cc2nc(NC)nc(NC)n2)Cc2nc(NC)nc(NC)n2)Cc2nc(NC)nc(NC)n2)nc(NC)n1`, the pIC50 in experiment [1] was 3.75; in experiment [4] it was 7.00; in experiment [2], 6.58; in experiment [3], 4.11. In addition, the pKi in experiment [5] is 4.52.

For the compound `CC(CNCCCNc1nc(N)nc(N)n1)NCCCNc1nc(N)nc(N)n1` (centres undefined), the pIC50 in experiment [1] was 3.44; in experiment [4] it was less than 4.00; in experiment [2] it was less than 3.79; in experiment [3] it was less than 3.79. For the same compound, the negative logarithm of the Ki (pKi) in experiment [5] was 3.79.

Turning to `CNc1nc(NC)nc(NCCCNCCCCCCCCCNCCCN)n1`, the pIC50 in experiment [1] is 3.87; in experiment [4] it was 4.08; in experiment [2], 6.03; in experiment [3], 4.64. In experiment [5], this compound had a pKi of 4.77.

As for `Nc1nc(N)nc(CN(CCCNCCCCCCCCCCCCNCCCN(Cc2nc(N)nc(N)n2)Cc2nc(N)nc(N)n2)Cc2nc(N)nc(N)n2)n1`, the pIC50 in experiment [1] is 3.73; in experiment [4], 4.68; in experiment [2], 6.24; in experiment [3], less than 4.07. In experiment [5], the pKi is 5.17.
